From ChEMBL document CHEMBL1123290, “Synthesis, antimalarial activity, and quantitative structure-activity relationships of tebuquine and a series of related 5-[(7-chloro-4-quinolinyl)amino]-3-[(alkylamino)methyl] [1,1'-biphenyl]-2-ols and N omega-oxides” (1986)

What was measured:
Format in all cases: functional
[1] = test system: Plasmodium berghei; experiment: Change in mean survival time for control (average 6.2 days) versus treated mice (Mus musculus) 72 hrs after 10 mg/kg subcutaneous dose
[2] = test system: Plasmodium berghei; experiment: Change in mean survival time for control (average 6.2 days) versus treated mice (Mus musculus) 72 hrs after 20 mg/kg subcutaneous dose
[3] = test system: Plasmodium berghei; experiment: Difference in mean survival time in mice (Mus musculus) (control = 6.2 days) after single 40mg/kg subcutaneous dose 72hr post infection
[4] = test system: Plasmodium berghei; experiment: Antimalarial activity as 60-day survivors in Plasmodium berghei infected mice (Mus musculus) after single 160mg/kg subcutaneous dose 72 hr post infection
How it was run: (§1)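 Mice were infected with a normal drug-sensitive Plasmodium berghei strain. At 72 h postinfection each received one subcutaneous dose of compound dissolved or suspended in peanut oil, in five-mouse groups per dose. The read-out was the number of mice alive at 60 days postinfection, which were scored as cured.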

[5] = test system: Plasmodium berghei; experiment: Antimalarial activity as 60-day survivors in infected mice (Mus musculus) after single 320mg/kg subcutaneous dose 72 hr post infection; how it was run: as §1
[6] = test system: Mus musculus; experiment: Antimalarial activity, administered as a single subcutaneous dose of 640 mg/kg, 72 hrs post infection measured as number of mice (Mus musculus) surviving at 60 days post infection; how it was run: as §1
[7] = test system: Mus musculus; experiment: Antimalarial activity, administered as a single subcutaneous dose of 80 mg/kg, 72 hrs post infection measured as number of mice (Mus musculus) surviving at 60 days post infection; how it was run: as §1
[8] = test system: Plasmodium berghei; experiment: Antimalarial activity in primary screen
[9] = test system: Plasmodium berghei; experiment: Change in mean survival time for control (average 6.2 days) versus treated mice (Mus musculus) 72 hrs after 640 mg/kg subcutaneous dose
[10] = test system: Plasmodium berghei; experiment: Change in mean survival time for control (average of 6.2 days) versus treated mice (Mus musculus) 72 hrs after 80 mg/kg subcutaneous dose
[11] = test system: Plasmodium berghei; experiment: Change in mean survival time for control (average 6.2 days) versus treated mice (Mus musculus) 72 hrs after 160 mg/kg subcutaneous dose
[12] = test system: Plasmodium berghei; experiment: Change in mean survival time for control (average 6.2 days) versus treated mice (Mus musculus) 72 hrs after 320 mg/kg subcutaneous dose
[13] = test system: Plasmodium berghei; experiment: Change in mean survival time for control (average 6.2 days) versus treated mice (Mus musculus) 72 hrs after 5 mg/kg subcutaneous dose
[14] = test system: Plasmodium berghei; experiment: Change in mean survival time for control (average 6.2 days) versus treated mice (Mus musculus) 72 hrs after […] subcutaneous dose
[15] = test system: Plasmodium berghei; experiment: Change in mean survival time for control (average 6.2 days) versus treated mice (Mus musculus) 72 hrs after […] subcutaneous dose
[16] = test system: Mus musculus; experiment: Antimalarial activity, administered as a single subcutaneous dose of 40 mg/kg, 72 hrs post infection measured as number of mice (Mus musculus) surviving at 60 days post infection; how it was run: as §1

SMILES | Delta MST [1] | Delta MST [2] | Delta MST [3] | No. of mice cured [4] | No. of mice cured [5] | No. of mice cured [6] | No. of mice cured [7] | ED30 [8] | Delta MST [9] | Delta MST [10] | Delta MST [11] | Delta MST [12] | Delta MST [13] | Delta MST [14] | Delta MST [15] | No. of mice cured [16]
CCN(CC)Cc1cc(Nc2ccnc3cc(Cl)ccc23)cc(CN(CC)CC)c1O [CYLCLOQUINE] | 11.5 days | 15.1 days | 19.1 days | 4 | 5 | 5 | 2 |  |  |  |  |  |  |  |  | 
CCN(CC)Cc1cc(Nc2ccnc3cc(Cl)ccc23)cc(-c2ccc(O)cc2)c1O |  | -0.2 days | 0.8 days |  | 2 | 1 |  | 320 mg/kg | 4.1 days | 4.8 days | 6.8 days | 3.8 days |  |  |  | 
CCN(CC)Cc1cc(Nc2ccnc3cc(Cl)ccc23)cc(-c2ccccc2C(F)(F)F)c1O | 3.1 days | 12.5 days | 18.5 days | 5 | 4 | 4 | 1 | 34.7 mg/kg | 20.7 days | 25.5 days |  | 30.7 days | 1.1 days | 0.3 days | -0.3 days | 1
CCN(CC)Cc1cc(Nc2cc[n+]([O-])c3cc(Cl)ccc23)ccc1O |  |  |  | 3 | 5 | 3 |  |  |  |  |  |  |  |  |  | 
CCN(CC)Cc1cc(Nc2ccnc3cc(Cl)ccc23)cc(-c2ccc(OC)cc2)c1O | 2.9 days | 4.3 days | 7.3 days | 2 | 3 | 5 | 1 | 112 mg/kg |  | 12.4 days | 16.1 days | 28.9 days | 1.3 days | 0.5 days | 0.1 days | 
CCCCN(CCCC)Cc1cc(Nc2ccnc3cc(Cl)ccc23)cc(-c2ccc(Cl)cc2)c1O | 2 days | 4.6 days | 8.2 days |  |  | 3 |  |  | 34.4 days | 12.6 days | 17 days | 24 days | 0.2 days | 0.4 days | 0.2 days | 
CCN(CC)Cc1cc(Nc2ccnc3cc(Cl)ccc23)cc(-c2ccccc2F)c1O | 12.8 days | 16.4 days | 18.4 days | 2 | 5 | 5 |  | 26.8 mg/kg |  | 26.2 days | 33.1 days |  | 4.4 days | 0 days | 0.4 days | 1
CCN(CC)Cc1cc(Nc2ccnc3cc(Cl)ccc23)cc(-c2ccc(OC)c(OC)c2)c1O |  | 1.2 days | 3.8 days |  |  | 1 |  | 927 mg/kg | 13.1 | 5.4 days | 8.6 days | 12 days |  |  |  | 
CCN(CC)Cc1cc(Nc2ccnc3cc(Cl)ccc23)cc(-c2cc(OC)ccc2OC)c1O |  | 0 days | 3.8 days |  |  |  |  | 9680 mg/kg | 8.6 days | 3.6 days | 4 days | 8.8 days |  |  |  | 
CCN(CC)Cc1cc(Nc2ccnc3cc(Cl)ccc23)cc(-c2ccccc2OC)c1O | 2.6 days | 6.2 days | 9.4 days | 2 | 2 | 5 | 2 | 74 mg/kg |  | 14.9 days | 18.9 days | 37.9 days | 0.4 days | -0.2 days | 0.2 days | 
CCN(CC)Cc1cc(Nc2ccnc3cc(Cl)ccc23)cc(-c2ccc(F)cc2)c1O |  |  | 13.4 days |  |  |  |  | 8.8 mg/kg | 14.8 days |  | 12.8 days |  |  |  |  | 2
CCN(CC)Cc1cc(Nc2ccnc3cc(Cl)ccc23)cc(-c2ccncc2)c1O | 2.1 days | 5.5 days | 9.3 days | 1 | 1 | 2 | 1 | 89 mg/kg | 25 days | 11.5 days | 21.7 days | 21.2 days | 1.9 days | -0.1 days | 0.5 days | 
CCN(CC)Cc1cc(Nc2ccnc3cc(Cl)ccc23)ccc1O.Cl | 5.7 days | 8.3 days | 11.9 days | 5 | 5 | 5 | 2 |  |  |  |  |  |  |  |  | 
Oc1c(CNC23CC4CC(CC(C4)C2)C3)cc(Nc2ccnc3cc(Cl)ccc23)cc1-c1ccc(Cl)cc1 | 0.1 days | 7.5 days | 18.5 days | 4 | 5 | 2 | 4 |  | 19 days | 23 days | 39 days |  | -0.3 days | -0.5 days | -0.3 days | 
CCN(CC)Cc1cc(Nc2ccnc3cc(Cl)ccc23)cc(-c2ccccn2)c1O |  | 2.6 days | 3.8 days |  | 3 | 3 |  | 160 mg/kg | 25.3 days | 7.8 days | 11.2 days | 15.8 days |  |  |  | 
CCN(CC)Cc1cc(Nc2ccnc3cc(Cl)ccc23)cc(-c2ccc(C)cc2)c1O | 1.6 days | 3.3 days | 4.5 days |  |  |  |  | 1530 mg/kg | 20.5 days | 6.5 days | 9.7 days | 14.5 days | 0.4 days | 0.4 days | 0.4 days | 
Oc1c(CN2CCCC2)cc(Nc2ccnc3cc(Cl)ccc23)cc1-c1ccc(Cl)c(Cl)c1 | 0.1 days | 8.3 days | 18.5 days | 4 | 3 | 3 | 1 |  | 33.9 days | 30.2 days |  | 25.9 days |  | -0.1 days | -0.1 days | 
CCN(CC)Cc1cc(Nc2ccnc3cc(Cl)ccc23)cc(-c2ccc(SC)cc2)c1O | 1.3 days | 6.7 days | 9.1 days |  | 2 | 4 |  | 151 mg/kg | 13.6 days | 10 days | 19.2 days | 25.3 days | 0.5 days | 0.5 days | 0.1 days | 
CCN(CC)Cc1cc(Nc2ccnc3cc(Cl)ccc23)cc(-c2cccc3ccccc23)c1O | 0.7 days | 0.3 days | 2.3 days |  | 1 | 2 |  | 4200 mg/kg | 8.1 days | 5.8 days | 6.6 days | 11.2 days | -0.3 days | 0.1 days | -0.1 days | 
CC(C)(C)NCc1cc(C(C)(C)C)cc(-c2ccc(Cl)cc2)c1O |  | 5.1 days | 12.9 days | 5 | 5 | 5 |  |  |  | 15.7 days |  |  |  |  |  | 
CCN(CC)Cc1cc(Nc2ccnc3cc(Cl)ccc23)cc(-c2ccc(Cl)c(Cl)c2)c1O | 0.9 days | 15.7 days | 23.7 days | 4 | 5 | 3 | 4 | 22.7 mg/kg | 10.9 days | 33.4 days | 21.4 days |  | 0.1 days | -0.1 days | -0.3 days | 3
